{"source": "ChEMBL document CHEMBL4627381", "about": "“Licochalcone A Selectively Resensitizes ABCG2-Overexpressing Multidrug-Resistant Cancer Cells to Chemotherapeutic Drugs” (J Nat Prod, 2020)", "key": {"[1]": {"system": "S1-M1-80", "experiment": "Potentiation of topotecan-induced apoptosis in human S1-M1-80 cells harboring ABCG2 (unknown origin) assessed as early apoptotic cells at 10 uM incubated for 48 hrs by annexin V/propidium iodide staining based flow cytometry (reference value: 3%)", "format": "functional"}, "[2]": {"system": "S1", "experiment": "Induction of apoptosis in human S1 cells assessed as viable cells at 10 uM incubated for 48 hrs in presence of topotecan by annexin V/propidium iodide staining based flow cytometry (reference value: 94.1%)", "format": "functional", "settings": "S1, 48 h, read-out: Activity"}, "[3]": {"system": "LS180", "experiment": "Upregulation of ABCB1 mRNA expression in human LS180 cells at 1 uM by […] relative to control", "format": "functional"}, "[4]": {"system": "S1", "experiment": "Induction of apoptosis in human S1 cells assessed as viable cells at 10 uM incubated for 48 hrs by annexin V/propidium iodide staining based flow cytometry (reference value: 94.1%)", "format": "functional", "settings": "S1, 48 h, read-out: Activity"}, "[5]": {"species": "Homo sapiens", "experiment": "Downregulation of ABCG2 expression in human NCI-H460/MX20 cells at 0.5 to 3 uM incubated for 72 hrs by Western blot analysis", "format": "functional, cell-based", "summary_of_the_method": "(§1)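 S1-M1–80 and H460-MX20 cells were treated with 0.5–3.0 μM or DMSO vehicle for 72 h, then run on SDS-PAGE and immunoblotted with BXP-21 (1:15000) for ABCG2. α-Tubulin (1:100000) served as loading control, with HRP goat anti-mouse secondary. Bands were quantified as mean ± SEM of three independent experiments.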"}, "[6]": {"system": "S1-M1-80", "experiment": "Downregulation of ABCG2 expression in human S1-M1-80 cells at 0.5 to 3 uM incubated for 72 hrs by Western blot analysis", "format": "functional, cell-based", "summary_of_the_method": "as §1"}, "[7]": {"target": "ATP-dependent translocase ABCB1 (Homo sapiens, UniProt P08183)", "sequence (P08183 whole entry)": "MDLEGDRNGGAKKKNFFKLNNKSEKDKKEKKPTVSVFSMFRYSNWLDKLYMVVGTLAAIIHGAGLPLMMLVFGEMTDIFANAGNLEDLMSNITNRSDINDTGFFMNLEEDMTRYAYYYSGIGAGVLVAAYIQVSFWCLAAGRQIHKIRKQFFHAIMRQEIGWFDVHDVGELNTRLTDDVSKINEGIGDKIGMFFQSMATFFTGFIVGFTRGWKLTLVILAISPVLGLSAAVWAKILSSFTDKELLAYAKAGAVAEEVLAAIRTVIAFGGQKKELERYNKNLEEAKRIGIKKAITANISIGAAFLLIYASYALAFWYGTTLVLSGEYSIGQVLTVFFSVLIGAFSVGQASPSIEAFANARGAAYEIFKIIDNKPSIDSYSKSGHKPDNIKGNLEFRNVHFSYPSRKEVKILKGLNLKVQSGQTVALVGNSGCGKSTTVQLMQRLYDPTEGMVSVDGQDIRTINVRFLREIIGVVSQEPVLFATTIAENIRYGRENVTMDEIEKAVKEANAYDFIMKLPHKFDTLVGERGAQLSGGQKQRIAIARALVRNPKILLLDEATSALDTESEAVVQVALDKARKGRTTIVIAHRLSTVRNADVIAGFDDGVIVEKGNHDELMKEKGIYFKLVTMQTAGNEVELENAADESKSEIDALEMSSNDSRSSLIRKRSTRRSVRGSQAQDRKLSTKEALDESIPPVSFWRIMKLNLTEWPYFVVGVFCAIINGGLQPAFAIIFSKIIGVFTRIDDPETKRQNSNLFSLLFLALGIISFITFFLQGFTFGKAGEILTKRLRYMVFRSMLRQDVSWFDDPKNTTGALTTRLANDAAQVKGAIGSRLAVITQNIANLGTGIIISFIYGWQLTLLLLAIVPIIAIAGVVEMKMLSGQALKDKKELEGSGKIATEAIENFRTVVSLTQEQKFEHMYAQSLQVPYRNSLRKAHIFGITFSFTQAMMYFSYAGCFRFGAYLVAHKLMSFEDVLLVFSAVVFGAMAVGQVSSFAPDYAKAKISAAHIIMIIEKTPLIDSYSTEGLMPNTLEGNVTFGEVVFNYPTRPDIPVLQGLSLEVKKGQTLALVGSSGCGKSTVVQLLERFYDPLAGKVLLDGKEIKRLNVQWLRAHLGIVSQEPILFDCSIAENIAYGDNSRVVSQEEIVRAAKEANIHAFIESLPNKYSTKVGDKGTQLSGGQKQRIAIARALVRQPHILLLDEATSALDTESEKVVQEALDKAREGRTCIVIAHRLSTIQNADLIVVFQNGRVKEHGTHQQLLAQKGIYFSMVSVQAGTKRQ", "experiment": "Modulation of human ABCB1 expressed in HEK293/MDR19 cells assessed as increase in intracellular calcein-AM accumulation at 20 uM incubated for 10 mins by FACScan flow cytometry", "format": "cell-based", "summary_of_the_method": "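Cells held drug-free 7 days. 3 × 10^5 cells in IMDM with 5% FCS were loaded with calcein-AM for 10 min, with or without 20 μM LCA. Reference inhibitors were tariquidar 3 μM (ABCB1) and MK-571 25 μM (ABCC1). Calcein fluorescence (ex 485/em 535 nm) was read by flow cytometry; at least three independent experiments.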"}, "[8]": {"system": "S1-M1-80", "experiment": "Cytotoxicity against human S1-M1-80 cells harboring ABCG2 (unknown origin) after 72 hrs by MTT assay", "format": "functional, cell-based", "settings": "S1-M1-80, 72 h", "summary_of_the_method": "(§2)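 Cells seeded at 5000/well, allowed 24 h, then exposed to a concentration series for 72 h at 37 °C in DMSO vehicle (up to 0.5% v/v). HEK293 lines were read with CCK-8 and cancer lines with MTT. IC50 was taken from fitted dose-response curves over at least three independent experiments. Lines were kept drug-free for 7 days before assay.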"}, "[9]": {"system": "HEK293", "experiment": "Cytotoxicity against HEK293 cells after 72 hrs by CCK8 assay", "format": "cell-based", "settings": "Homo sapiens, HEK293, 72 h", "summary_of_the_method": "as §2"}, "[10]": {"system": "NCI-H460", "experiment": "Effect on topotecan-induced cytotoxicity against human H460 cells assessed as fold change in topotecan IC50 at 0.5 uM after 72 hrs by MTT assay relative to topotecan IC50", "format": "functional", "summary_of_the_method": "(§3)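 Parental S1 colon and H460 lung cancer cells were exposed for 72 h to a mitoxantrone or topotecan concentration series, with or without modulator at 0.5–3.0 μM, and read by MTT. Fold-reversal is IC50 without modulator divided by IC50 with modulator, taken from dose-response curves of three independent experiments.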"}, "[11]": {"target": "T1, Broad substrate specificity ATP-binding cassette transporter ABCG2 (Homo sapiens, UniProt Q9UNQ0)", "T1 sequence (Q9UNQ0 whole entry)": "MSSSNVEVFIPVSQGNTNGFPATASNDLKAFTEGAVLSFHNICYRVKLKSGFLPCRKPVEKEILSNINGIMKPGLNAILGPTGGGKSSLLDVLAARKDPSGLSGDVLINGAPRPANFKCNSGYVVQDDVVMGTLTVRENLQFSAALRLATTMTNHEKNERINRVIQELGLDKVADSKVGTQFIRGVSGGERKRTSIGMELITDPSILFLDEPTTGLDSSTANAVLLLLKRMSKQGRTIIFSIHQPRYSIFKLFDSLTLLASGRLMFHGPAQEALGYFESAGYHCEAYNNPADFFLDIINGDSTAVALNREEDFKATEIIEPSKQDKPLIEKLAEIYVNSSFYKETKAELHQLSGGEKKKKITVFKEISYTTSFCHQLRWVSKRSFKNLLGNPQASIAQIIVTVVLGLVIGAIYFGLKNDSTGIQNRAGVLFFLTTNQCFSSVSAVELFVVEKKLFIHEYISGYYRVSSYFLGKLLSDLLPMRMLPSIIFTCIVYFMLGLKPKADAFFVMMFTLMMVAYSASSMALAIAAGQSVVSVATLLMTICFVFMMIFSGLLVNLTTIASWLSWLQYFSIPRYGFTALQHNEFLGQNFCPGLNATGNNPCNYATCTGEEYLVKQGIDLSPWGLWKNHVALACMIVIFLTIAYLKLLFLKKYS", "experiment": "Reversal of ABCG2 (unknown origin)-mediated multidrug resistance in human H460-MX20 cells assessed as fold change in mitoxantrone IC50 at 2 uM after 72 hrs by MTT assay relative to mitoxantrone IC50", "format": "cell-based", "summary_of_the_method": "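Cells held drug-free 7 days, seeded at 5000 per well for 24 h, then exposed 72 h to mitoxantrone or topotecan dilutions with DMSO (≤0.5%), LCA 0.5–3.0 μM, or Ko143 1.0 μM. Viability was read by MTT. IC50 came from fitted dose-response curves of three independent experiments. Fold-reversal = IC50 without modulator divided by IC50 with modulator.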"}, "[12]": {"system": "NCI-H460", "experiment": "Effect on mitoxantrone-induced cytotoxicity against human H460 cells assessed as fold change in mitoxantrone IC50 at 0.5 uM after 72 hrs by MTT assay relative to mitoxantrone IC50", "format": "functional", "summary_of_the_method": "as §3"}, "[13]": {"target": "T1, Broad substrate specificity ATP-binding cassette transporter ABCG2", "experiment": "Reversal of ABCG2 (unknown origin)-mediated multidrug resistance in human S1-M1-80 cells assessed as fold-change in mitoxantrone IC50 at 1 uM after 72 hrs by MTT assay relative to mitoxantrone IC50", "format": "cell-based", "settings": "s1-m1-80, 72 h", "summary_of_the_method": "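MTT readout in S1-M1-80 colon cancer cells (mitoxantrone-selected, held in 80 μM mitoxantrone, then drug-free 7 days before assay). Cells were seeded at 5000/well for 24 h, then given increasing mitoxantrone or topotecan with DMSO or non-toxic modulator for 72 h at 37 °C. IC50 came from fitted dose-response curves (at least three independent experiments). Fold-reversal = IC50 without modulator ÷ IC50 with modulator.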"}, "[14]": {"target": "T1, Broad substrate specificity ATP-binding cassette transporter ABCG2", "experiment": "Reversal of human ABCG2-mediated multidrug resistance in HEK293/R482 cells assessed as fold-change in topotecan IC50 at 0.5 uM after 72 hrs by CCK8 relative to topotecan IC50", "format": "cell-based", "summary_of_the_method": "(§4)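 Cells were seeded at 5000/well for 24 h, then given colchicine, etoposide, mitoxantrone or topotecan ± non-toxic modulator (0.5–3.0 μM) for 72 h, with DMSO up to 0.5%. IC50 came from fitted curves (mean ± SD, three experiments). Fold-reversal = IC50 without modulator ÷ IC50 with modulator.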"}, "[15]": {"target": "Multidrug resistance-associated protein 1 (Homo sapiens, UniProt P33527)", "sequence (P33527 whole entry)": "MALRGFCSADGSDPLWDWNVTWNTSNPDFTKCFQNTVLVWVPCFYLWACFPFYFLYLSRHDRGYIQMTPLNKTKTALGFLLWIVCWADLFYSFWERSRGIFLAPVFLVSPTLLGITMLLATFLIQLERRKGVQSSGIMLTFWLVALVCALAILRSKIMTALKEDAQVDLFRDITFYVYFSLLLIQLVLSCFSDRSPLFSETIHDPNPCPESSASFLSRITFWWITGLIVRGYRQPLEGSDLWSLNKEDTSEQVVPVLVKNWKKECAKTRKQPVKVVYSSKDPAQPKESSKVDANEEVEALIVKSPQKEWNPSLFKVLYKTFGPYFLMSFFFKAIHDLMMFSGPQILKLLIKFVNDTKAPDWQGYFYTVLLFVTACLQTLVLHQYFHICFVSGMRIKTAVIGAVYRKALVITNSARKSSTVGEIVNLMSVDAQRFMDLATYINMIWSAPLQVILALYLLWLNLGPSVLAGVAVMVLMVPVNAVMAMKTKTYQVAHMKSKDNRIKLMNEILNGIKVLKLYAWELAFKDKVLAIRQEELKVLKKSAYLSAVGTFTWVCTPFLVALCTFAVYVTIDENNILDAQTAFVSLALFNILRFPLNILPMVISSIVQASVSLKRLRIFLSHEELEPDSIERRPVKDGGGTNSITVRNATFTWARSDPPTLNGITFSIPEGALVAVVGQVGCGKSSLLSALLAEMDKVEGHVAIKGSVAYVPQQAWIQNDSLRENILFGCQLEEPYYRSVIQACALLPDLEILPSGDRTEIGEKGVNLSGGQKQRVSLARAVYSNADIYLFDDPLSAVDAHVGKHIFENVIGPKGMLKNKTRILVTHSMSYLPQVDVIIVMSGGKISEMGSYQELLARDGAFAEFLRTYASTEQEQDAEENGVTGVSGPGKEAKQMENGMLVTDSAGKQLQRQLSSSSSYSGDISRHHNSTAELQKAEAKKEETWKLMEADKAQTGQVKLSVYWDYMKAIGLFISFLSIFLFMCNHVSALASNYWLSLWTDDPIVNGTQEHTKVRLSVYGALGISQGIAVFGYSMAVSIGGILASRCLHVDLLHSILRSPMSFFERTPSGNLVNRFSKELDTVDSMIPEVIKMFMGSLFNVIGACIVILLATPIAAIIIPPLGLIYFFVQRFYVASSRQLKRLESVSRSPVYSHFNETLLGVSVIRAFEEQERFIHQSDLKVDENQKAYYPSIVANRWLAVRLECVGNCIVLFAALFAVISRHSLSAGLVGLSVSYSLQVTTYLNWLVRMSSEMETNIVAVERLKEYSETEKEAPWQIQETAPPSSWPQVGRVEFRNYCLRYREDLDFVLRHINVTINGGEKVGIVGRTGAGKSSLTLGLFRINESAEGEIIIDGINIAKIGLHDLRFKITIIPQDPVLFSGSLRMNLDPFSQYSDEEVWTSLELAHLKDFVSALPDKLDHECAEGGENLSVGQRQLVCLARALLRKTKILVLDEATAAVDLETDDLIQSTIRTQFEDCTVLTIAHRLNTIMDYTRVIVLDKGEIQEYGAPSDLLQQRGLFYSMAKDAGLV", "experiment": "Reversal of human ABCC1-mediated multidrug resistance in HEK293/MRP1 cells assessed as fold-change in etoposide IC50 at 1 uM after 72 hrs by CCK8 relative to etoposide IC50", "format": "cell-based", "summary_of_the_method": "as §4"}}, "note": "Active and inactive are the calls of the source. The calls are words filed in the database; no cut-off is given here.", "data": [{"smiles": "C=CC(C)(C)c1cc(/C=C/C(=O)c2ccc(O)cc2)c(OC)cc1O", "note": "[LICOAGROCHACONE A]", "values": [{"measurement": "Activity", "setting": "[1]", "value": 9, "unit": "%"}, {"measurement": "viability at 10 µM", "setting": "[2]", "value": 44.1, "unit": "%"}, {"measurement": "fold change (FC)", "setting": "[3]", "value": "2 - 6"}, {"measurement": "viability at 10 µM", "setting": "[4]", "value": 95.4, "unit": "%"}, {"measurement": "Activity", "setting": "[5]", "value": "inactive"}, {"measurement": "Activity", "setting": "[6]", "value": "inactive"}, {"measurement": "Activity", "setting": "[7]", "value": "Not Active"}, {"measurement": "IC50", "setting": "[8]", "value": "10 to 50", "unit": "µM"}, {"measurement": "IC50", "setting": "[9]", "value": "10 to 50", "unit": "µM"}, {"measurement": "fold change (FC)", "setting": "[10]", "value": 1.5}, {"measurement": "fold change (FC)", "setting": "[11]", "value": 15.5}, {"measurement": "fold change (FC)", "setting": "[12]", "value": 0.8}, {"measurement": "fold change (FC)", "setting": "[13]", "value": 10.8}, {"measurement": "fold change (FC)", "setting": "[14]", "value": 2.2}, {"measurement": "fold change (FC)", "setting": "[15]", "value": 1.3}]}]}
